In ChEMBL document CHEMBL5705892, “MK-2206, an allosteric Akt inhibitor, enhances antitumor efficacy by standard chemotherapeutic agents or molecular targeted drugs in vitro and in vivo” (Mol Cancer Ther, 2010):
The source made the active and inactive calls. The rule behind the calls is not given here.

Assays:
[1] = Toxicity in human NCI-H292 cells xenografted CD-1 mouse assessed as weight loss at 120 mg/kg, po administered 3 times per week for 2 weeks starting 2 hrs post-erlotinib treatment and measured during compound dosing; assay type: organism-based; conditions: in vivo, 336 h
In short: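 NCI-H292 cells in 50% Matrigel/PBS injected s.c. into flank of female CD1-nude mice; dosing began after 2 wk at mean tumour 0.2 cm³, n = 5/group. […] Body weight and signs monitored; treatment ended day 16.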

NCI-H460 [2] = assay: Antiproliferative activity against human NCI-H460 cells assessed as reduction in cell proliferation measured after 72 hrs by celltiter-glo assay; assay type: functional, cell-based; conditions: NCI-H460, 72 h
HCC70 [3] = assay: Antiproliferative activity against human HCC70 cells assessed as reduction in cell proliferation measured after 72 hrs by celltiter-glo assay; assay type: functional, cell-based; conditions: HCC70, 72 h
In short: (§1)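 Cells in RPMI 1640 with 10% heat-inactivated FBS at 37°C and 5% CO₂ were seeded at 2 to 3 × 10³ per well. […] Growth was read as cellular ATP by CellTiter-Glo.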

NCI-N87 [4] = assay: Antiproliferative activity against human NCI-N87 cells assessed as reduction in cell proliferation measured after 72 hrs by celltiter-glo assay; assay type: functional, cell-based; conditions: NCI-N87, 72 h; in short: as §1
NCI-N87 [5] = assay: Synergistic antiproliferative activity against human NCI-N87 cells assessed as combination index at ED50 measured after 72 hrs in presence of lapatinib by celltiter-glo assay; assay type: functional
HCC827 [6] = assay: Synergistic antiproliferative activity against human HCC827 cells assessed as combination index at ED75 measured after 72 hrs in presence of erlotinib by celltiter-glo assay; assay type: functional
In short: (§2)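 Cells grown in RPMI 1640 with 10% heat-inactivated FBS at 37°C, 5% CO₂. Seeded at 2 to 3 × 10³ per well; drugs added 24 h later. […] Viability read as cellular ATP by CellTiter-Glo. CI calculated by Chou–Talalay from median-effect plots at ED50, ED75 and ED90.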

NCI-H1299 = assay: Synergistic antiproliferative activity against human NCI-H1299 cells assessed as combination index at ED75 measured after 72 hrs in presence of erlotinib by celltiter-glo assay; assay type: functional
NCI-H460 [7] = assay: Synergistic antiproliferative activity against human NCI-H460 cells assessed as combination index at ED75 measured after 72 hrs in presence of erlotinib by celltiter-glo assay; assay type: functional
HCC827 [8] = assay: Synergistic antiproliferative activity against human HCC827 cells assessed as combination index at ED90 measured after 72 hrs in presence of erlotinib by celltiter-glo assay; assay type: functional; in short: as §2
NCI-H460 [9] = assay: Synergistic antiproliferative activity against human NCI-H460 cells assessed as combination index at ED90 measured after 72 hrs in presence of erlotinib by celltiter-glo assay; assay type: functional
[10] = In vivo inhibition of ERK phosphorylation at T202/Y204 residues in human NCI-H292 cells xenografted mouse at 120 mg/kg, po administered as single dose measured after 12 hrs by Western blot analysis relative to control; assay type: functional
[11] = In vivo inhibition of ERK phosphorylation at T202/Y204 residues in human NCI-H292 cells xenografted mouse at 120 mg/kg, po administered as single dose 2 hrs post-erlotinib treatment measured after 12 hrs by Western blot analysis relative to control; assay type: functional
HCC70 [12] = assay: Synergistic antiproliferative activity against lapatinib pretreated human HCC70 cells assessed as combination index at ED50 measured after 72 hrs by celltiter-glo assay; assay type: functional
HCC70 [13] = assay: Synergistic antiproliferative activity against lapatinib pretreated human HCC70 cells assessed as combination index at ED75 measured after 72 hrs by celltiter-glo assay; assay type: functional
HCC1954 = assay: Synergistic antiproliferative activity against lapatinib pretreated human HCC1954 cells assessed as combination index at ED75 measured after 72 hrs by celltiter-glo assay; assay type: functional
SK-OV-3 [14] = assay: Synergistic antiproliferative activity against lapatinib pretreated human SK-OV-3 cells assessed as combination index at ED90 measured after 72 hrs by celltiter-glo assay; assay type: functional
[15] = Effect on total S6 protein expression in human HCC70 cells at 1 umol/L measured after 3 to 24 hrs in presence of lapatinib by Western blot analysis; assay type: toxicity, cell-based; conditions: hcc70, 1 µM, time 3-24 hrs, dose 1 µmol/L
In short: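 HCC70 cells at ~70% confluence were exposed to 1 µmol/L MK-2206, 10 µmol/L lapatinib, or both for 0, 3, 6, 12 or 24 h. Cells were lysed in Tris-HCl pH 7.5/NaCl/1% Triton X-100 with protease and phosphatase inhibitors. Lysates were run on SDS-PAGE and immunoblotted.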

SK-OV-3 [16] = assay: Antitumor activity against human SK-OV-3 cells xenografted in CB17/icr SCID mouse assessed as tumor growth inhibition at 60 to 120 mg/kg, po administered 3 times per week for 2 weeks and measured twice a week during compound dosing by caliper method; assay type: functional, organism-based; conditions: dose 60-120 mg/kg
In short: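 SK-OV-3 cells were implanted s.c. into female C.B-17/ICR-scid mice, which were randomized at 0.13 cm³, n = 5. Lapatinib (water) was given at 100 mg/kg po on days 0–4 and 7–11. MK-2206 (30% Captisol) was given at 60 or 120 mg/kg po on days 0, 2, 4, 7, 9, 11. Tumor volume by calipers twice weekly.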

MDA-MB-453 = assay: Synergistic antiproliferative activity against human MDA-MB-453 cells assessed as combination index at ED90 measured after 72 hrs in presence of docetaxel by celltiter-glo assay; assay type: functional; in short: as §2
A2780 [17] = assay: Synergistic antiproliferative activity against human A2780 cells assessed as combination index at ED50 measured after 72 hrs in presence of camptothecin by celltiter-glo assay; assay type: functional
In short: (§3)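 Cells were seeded at 2–3 × 10³ per well in RPMI 1640 with 10% FBS. At 24 h, MK-2206 and the partner drug were added simultaneously at constant concentration ratios spanning each agent's IC₅₀, for 72 h. Growth was read as cellular ATP by CellTiter-Glo. CI was taken from median-effect plots of each agent alone and in combination (Chou–Talalay), at ED₅₀, ED₇₅ and ED₉₀.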

A2780 [18] = assay: Synergistic antiproliferative activity against human A2780 cells assessed as combination index at ED90 measured after 72 hrs in presence of camptothecin by celltiter-glo assay; assay type: functional; in short: as §3
NCI-H460 [19] = assay: Synergistic antiproliferative activity against human NCI-H460 cells assessed as combination index at ED75 measured after 72 hrs in presence of doxorubicin by celltiter-glo assay; assay type: functional
NCI-H460 [20] = assay: Synergistic antiproliferative activity against human NCI-H460 cells assessed as combination index at ED75 measured after 72 hrs in presence of carboplatin by celltiter-glo assay; assay type: functional
NCI-H460 [21] = assay: Synergistic antiproliferative activity against human NCI-H460 cells assessed as combination index at ED90 measured after 72 hrs in presence of camptothecin by celltiter-glo assay; assay type: functional
NCI-H460 [22] = assay: Synergistic antiproliferative activity against human NCI-H460 cells assessed as combination index at ED90 measured after 72 hrs in presence of gemcitabine by celltiter-glo assay; assay type: functional

For `Cl.NC1(c2ccc(-c3nc4ccn5c(=O)[nH]nc5c4cc3-c3ccccc3)cc2)CCC1`, the Activity [1] was “Toxic”, the IC50 (NCI-H460 [2]) was 3400 nM and the IC50 (HCC70 [3]) was 300 nM. It also gave an IC50 (NCI-N87 [4]) of 1600 nM, a CI50 (NCI-N87 [5]) of 0.45 and a CI75 (HCC827 [6]) of 0.18. For the same compound, the CI75 (NCI-H1299) was 0.31, the CI75 (NCI-H460 [7]) was 0.23 and the CI90 (HCC827 [8]) was 0.12. It also gave a CI90 (NCI-H460 [9]) of 0.17, an inhibition in vivo at 120 mg/kg [10] of 27.7% and an inhibition in vivo at 120 mg/kg [11] of 53.5%. It also gave a CI50 (HCC70 [12]) of 0.18, a CI75 (HCC70 [13]) of 0.18 and a CI75 (HCC1954) of 0.18. The CI90 (SK-OV-3 [14]) was 0.18, the Activity [15] was “Toxic” and the TGI (SK-OV-3 [16]) was “Active”. It also gave a CI90 (MDA-MB-453) of 0.3, a CI50 (A2780 [17]) of 0.56 and a CI90 (A2780 [18]) of 0.29. For the same compound, the CI75 (NCI-H460 [19]) was 0.18, the CI75 (NCI-H460 [20]) was 0.3 and the CI90 (NCI-H460 [21]) was 0.63. It also gave a CI90 (NCI-H460 [22]) of 0.56.
